Columns and labels:
Hepatitis C virus [1] = assay: Antiviral activity against Hepatitis C virus subtype 3a subgenomic replicon expressing NS5A infected in human HuH7 cells assessed as reduction in viral replication incubated for 3 days by luciferase reporter gene assay; format: functional, organism-based, Hepacivirus hominis; details: Huh-7, 72 h
In short: (§1)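 HCV replicon cell assay; inhibition of replication read as decrease in luciferase signal. Percent inhibition computed at each compound concentration; EC50 (pM) from nonlinear regression fit to a 4-parameter logistic equation. Values are means of triplicate wells, with each experiment run at least twice.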

Hepatitis C virus [2] = assay: Antiviral activity against Hepatitis C virus subtype 6a subgenomic replicon expressing NS5A infected in human HuH7 cells assessed as reduction in viral replication incubated for 3 days by luciferase reporter gene assay; format: functional, organism-based, Hepacivirus hominis; details: Huh-7, 72 h; in short: as §1
Hepatitis C virus [3] = assay: Antiviral activity against Hepatitis C virus subtype 1a H77 subgenomic replicon expressing NS5A infected in human HuH7 cells assessed as reduction in viral replication incubated for 3 days by luciferase reporter gene assay; format: functional, organism-based, Hepacivirus hominis; details: subtype 1a H77, Huh-7, 72 h; in short: as §1
Hepatitis C virus [4] = assay: Antiviral activity against Hepatitis C virus subtype 1b Con1 subgenomic replicon expressing NS5A infected in human HuH7 cells assessed as reduction in viral replication incubated for 3 days by luciferase reporter gene assay; format: functional, organism-based, Hepacivirus hominis; details: subtype 1b Con1, Huh-7, 72 h; in short: as §1
Hepatitis C virus [5] = assay: Potency index, ratio of EC50 of to EC50 of compound for antiviral activity against Hepatitis C virus subtype 6a subgenomic replicon expressing NS5A infected in human HuH7 cells assessed as reduction in viral replication incubated for 3 days by luciferase reporter gene assay; format: functional, Hepacivirus hominis
[6] = Drug distribution in mouse plasma at 10 mg/kg, po incubated for 0.5 hrs by UPLC-MS/MS analysis; format: ADME, organism-based
In short: (§2)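 Oral dosing in mice and rats; compound measured in plasma and liver by UPLC-MS/MS at each time point, n = 3 (mean ± SD). LPR is mean liver concentration divided by mean plasma concentration.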

[7] = Ratio of drug distribution in mouse liver to drug distribution in mouse plasma measured after 24 hrs by UPLC-MS/MS analysis; format: ADME, cell-free; in short: as §2
[8] = Drug distribution in rat plasma at 10 mg/kg, po incubated for 8 hrs by UPLC-MS/MS analysis; format: ADME, organism-based; in short: as §2
[9] = Drug distribution in mouse liver at 10 mg/kg, po incubated for 24 hrs by UPLC-MS/MS analysis; format: ADME, organism-based; details: read-out: Drug uptake; in short: as §2
[10] = Drug distribution in mouse plasma at 10 mg/kg, po incubated for 24 hrs by UPLC-MS/MS analysis; format: ADME, organism-based; in short: as §2
[11] = Ratio of drug distribution in rat liver to drug distribution in rat plasma measured after 8 hrs by UPLC-MS/MS analysis; format: ADME, cell-free; in short: as §2
[12] = Drug distribution in rat liver at 10 mg/kg, po incubated for 8 hrs by UPLC-MS/MS analysis; format: ADME, organism-based; details: read-out: Drug uptake; in short: as §2
[13] = Drug distribution in rat plasma at 10 mg/kg, po incubated for 0.5 hrs by UPLC-MS/MS analysis; format: ADME, organism-based; in short: as §2
[14] = Ratio of drug distribution in rat liver to drug distribution in rat plasma measured after 3 hrs by UPLC-MS/MS analysis; format: ADME, cell-free; in short: as §2
[15] = Drug distribution in mouse plasma at 10 mg/kg, po incubated for 3 hrs by UPLC-MS/MS analysis; format: ADME, organism-based; in short: as §2
[16] = Drug distribution in mouse liver at 10 mg/kg, po incubated for 3 hrs by UPLC-MS/MS analysis; format: ADME, organism-based; details: read-out: Drug uptake; in short: as §2
[17] = Drug distribution in mouse liver at 10 mg/kg, po incubated for 0.5 hrs by UPLC-MS/MS analysis; format: ADME, organism-based; details: read-out: Drug uptake; in short: as §2
[18] = Drug distribution in rat plasma at 10 mg/kg, po incubated for 3 hrs by UPLC-MS/MS analysis; format: ADME, organism-based; in short: as §2
[19] = Ratio of drug distribution in rat liver to drug distribution in rat plasma measured after 0.5 hrs by UPLC-MS/MS analysis; format: ADME, cell-free; in short: as §2
[20] = Ratio of drug distribution in mouse liver to drug distribution in mouse plasma measured after 0.5 hrs by UPLC-MS/MS analysis; format: ADME, cell-free; in short: as §2
[21] = Drug distribution in rat liver at 10 mg/kg, po incubated for 0.5 hrs by UPLC-MS/MS analysis; format: ADME, organism-based; details: read-out: Drug uptake; in short: as §2
[22] = Ratio of drug distribution in mouse liver to drug distribution in mouse plasma measured after 3 hrs by UPLC-MS/MS analysis; format: ADME, cell-free; in short: as §2
[23] = Drug distribution in rat liver at 10 mg/kg, po incubated for 3 hrs by UPLC-MS/MS analysis; format: ADME, organism-based; details: read-out: Drug uptake; in short: as §2
[24] = Metabolic stability in human liver microsomes assessed as compound remaining at 1 uM incubated for 60 mins by UPLC-MS/MS analysis; format: ADME, Microsome; details: read-out: Stability
In short: (§3)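 Pooled mouse, rat or human liver microsomes (0.5 mg/mL) with 1 μM compound, 1 mM NADPH, 5 mM MgCl₂ and 100 mM potassium phosphate pH 7.4. Pre-incubated 5 min at 37 °C, started with NADPH, then run 60 min at 37 °C. Quenched with ice-cold acetonitrile containing internal standard; parent remaining measured by UPLC-MS/MS.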

[25] = Metabolic stability in mouse liver microsomes assessed as compound remaining at 1 uM incubated for 60 mins by UPLC-MS/MS analysis; format: ADME, Microsome; details: read-out: Stability; in short: as §3
[26] = Metabolic stability in rat liver microsomes assessed as compound remaining at 1 uM incubated for 60 mins by UPLC-MS/MS analysis; format: ADME, Microsome; details: read-out: Stability; in short: as §3

SMILES	EC50 (Hepatitis C virus [1]) [pM]	EC50 (Hepatitis C virus [2]) [pM]	EC50 (Hepatitis C virus [3]) [pM]	EC50 (Hepatitis C virus [4]) [pM]	further results
CC[Si](CC)(CC)c1ccc(N2[C@H](c3ccc(NC(=O)[C@@H]4CCCN4C(=O)[C@@H](NC(=O)OC)C(C)C)cc3)CC[C@H]2c2ccc(NC(=O)[C@@H]3CCCN3C(=O)[C@@H](NC(=O)OC)C(C)C)cc2)cc1	5.8	817	11	2.8	–
COC(=O)N[C@H](C(=O)N1CCC[C@H]1C(=O)Nc1ccc([C@@H]2CC[C@@H](c3ccc(NC(=O)[C@@H]4CCCN4C(=O)[C@@H](NC(=O)OC)C(C)C)cc3)N2c2cc(F)c(N3CC[Si](C)(C)CC3)c(F)c2)cc1)C(C)C	11	88	0.9	0.4	–
COC(=O)N[C@H](C(=O)N1CCC[C@H]1C(=O)Nc1ccc([C@@H]2CC[C@@H](c3ccc(NC(=O)[C@@H]4CCCN4C(=O)[C@@H](NC(=O)OC)[C@@H](C)OC)cc3)N2c2ccc(N3CC[Si](C)(C)CC3)c(F)c2)cc1)[C@@H](C)OC	6	242	12	2.9	–
COC(=O)N[C@H](C(=O)N1CCC[C@H]1C(=O)Nc1ccc([C@@H]2CC[C@@H](c3ccc(NC(=O)[C@@H]4CCCN4C(=O)[C@@H](NC(=O)OC)C(C)C)cc3)N2c2ccc(N3CC[Si](C)(C)CC3)c(F)c2)cc1)C(C)C	8.8	182	0.8	0.4	–
COC(=O)N[C@H](C(=O)N1CCC[C@H]1C(=O)Nc1ccc([C@@H]2CC[C@@H](c3ccc(NC(=O)[C@@H]4CCCN4C(=O)[C@@H](NC(=O)OC)[C@@H](C)OC)cc3)N2c2ccc([Si](C)(C)C(C)(C)C)cc2)cc1)[C@@H](C)OC	3	80	7.9	1.4	Ratio EC50 (Hepatitis C virus [5]): 10
COC(=O)N[C@H](C(=O)N1CCC[C@H]1C(=O)Nc1ccc([C@H]2CC[C@H](c3ccc(NC(=O)[C@@H]4CCCN4C(=O)[C@@H](NC(=O)OC)[C@@H](C)OC)cc3)N2c2ccc(N3CC[Si](C)(C)CC3)c(F)c2)cc1)[C@@H](C)OC	14	454	65	16	–
COC(=O)N[C@H](C(=O)N1CCC[C@H]1C(=O)Nc1ccc([C@H]2CC[C@H](c3ccc(NC(=O)[C@@H]4CCCN4C(=O)[C@@H](NC(=O)OC)[C@@H](C)OC)cc3)N2c2cc(F)c(N3CC[Si](C)(C)CC3)c(F)c2)cc1)[C@@H](C)OC	4.8	114	12	1.7	–
COC(=O)N[C@H](C(=O)N1CCC[C@H]1C(=O)Nc1ccc([C@H]2CC[C@H](c3ccc(NC(=O)[C@@H]4CCCN4C(=O)[C@@H](NC(=O)OC)C(C)C)cc3)N2c2cc(F)c(N3CC[Si](C)(C)CC3)c(F)c2)cc1)C(C)C	37	463	0.9	0.4	–
CC[Si](CC)(CC)c1ccc(N2[C@H](c3ccc(NC(=O)[C@@H]4CCCN4C(=O)[C@@H](NC(=O)OC)[C@@H](C)OC)cc3)CC[C@H]2c2ccc(NC(=O)[C@@H]3CCCN3C(=O)[C@@H](NC(=O)OC)[C@@H](C)OC)cc2)cc1	2	121	2.3	1	Ratio EC50 (Hepatitis C virus [5]): 7
COC(=O)N[C@H](C(=O)N1CCC[C@H]1c1nc2cc([C@@H]3CC[C@@H](c4cc5nc([C@@H]6CCCN6C(=O)[C@@H](NC(=O)OC)[C@@H](C)OC)[nH]c5cc4F)N3c3cc(F)c(N4CCC(c5ccc(F)cc5)CC4)c(F)c3)c(F)cc2[nH]1)[C@@H](C)OC	–	–	–	–	concentration at 0.5 h [6]: 0.414 µg/mL; Kp at 24 h [7]: 0.11; concentration at 8 h [8]: 0.0301 µg/mL; concentration at 24 h [9]: 69.6 ng/g; concentration at 24 h [10]: 0.718 µg/mL; Kp at 8 h [11]: 0.63; concentration at 8 h [12]: 18.9 ng/g; concentration at 0.5 h [13]: 0.103 µg/mL; Kp at 3 h [14]: 1.1; concentration at 3 h [15]: 1.54 µg/mL; concentration at 3 h [16]: 193 ng/g; concentration at 0.5 h [17]: 94 ng/g; concentration at 3 h [18]: 0.0964 µg/mL; Kp at 0.5 h [19]: 1.5; Kp at 0.5 h [20]: 0.43; concentration at 0.5 h [21]: 155 ng/g; Kp at 3 h [22]: 0.39; concentration at 3 h [23]: 102 ng/g
COC(=O)N[C@H](C(=O)N1CCC[C@H]1C(=O)Nc1ccc([C@H]2CC[C@H](c3ccc(NC(=O)[C@@H]4CCCN4C(=O)[C@@H](NC(=O)OC)C(C)C)cc3)N2c2ccc(N3CC[Si](C)(C)CC3)c(F)c2)cc1)C(C)C	51	831	0.8	0.5	–
COC(=O)N[C@H](C(=O)N1CCC[C@H]1C(=O)Nc1ccc([C@@H]2CC[C@@H](c3ccc(NC(=O)[C@@H]4CCCN4C(=O)[C@@H](NC(=O)OC)[C@@H](C)OC)cc3)N2c2ccc([Si](C)(C)C)cc2)cc1)[C@@H](C)OC	7	247	12	1.6	–
COC(=O)N[C@H](C(=O)N1CCC[C@H]1C(=O)Nc1ccc([C@@H]2CC[C@@H](c3ccc(NC(=O)[C@@H]4CCCN4C(=O)[C@@H](NC(=O)OC)C(C)C)cc3)N2c2ccc(C(C)(C)C)cc2)cc1)C(C)C [OMBITASVIR]	–	–	–	–	remaining at 1 h, 1 µM [24]: 82.5%; remaining at 1 h, 1 µM [25]: 63.5%; remaining at 1 h, 1 µM [26]: 73.5%
